According to ChEMBL document CHEMBL4689842, “EUbOPEN Chemogenomics Library wave 1” (2021):

Test system: Fibroblast
Test: Multiplex assay against human fibroblast
Format: toxicity, cell-based
How it was run: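 Phenotypes for tubulin, mitochondrial mass and membrane permeability are expressed as per cents of healthy-nucleus cells. Cells were stained live at seeding with Hoechst33342, BioTracker Green Microtubule Cytoskeleton Dye, MitoTracker Red and Annexin V Alexa Fluor 680, then imaged after compound addition on a CQ1 microscope at 37°C and 5% CO2. Machine-learning gating in CellPathfinder separated Hoechst high-intensity objects from normal cells, divided normal cells by nuclear state (healthy, pyknosed, fragmented) and divided pyknosed cells into mitotic or apoptotic.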

[1] = 12 h, 1 µM, compound concentration 1 uM, replicate 1
[2] = 12 h, 1 µM, compound concentration 1 uM, replicate 2
[3] = 12 h, 10 µM, compound concentration 10 uM, replicate 1
[4] = 12 h, 10 µM, compound concentration 10 uM, replicate 2
[5] = 24 h, 1 µM, compound concentration 1 uM, replicate 1
[6] = 24 h, 1 µM, compound concentration 1 uM, replicate 2
[7] = 24 h, 10 µM, compound concentration 10 uM, replicate 1
[8] = 24 h, 10 µM, compound concentration 10 uM, replicate 2
[9] = 48 h, 1 µM, compound concentration 1 uM, replicate 1
[10] = 48 h, 1 µM, compound concentration 1 uM, replicate 2
[11] = 48 h, 10 µM, compound concentration 10 uM, replicate 1
[12] = 48 h, 10 µM, compound concentration 10 uM, replicate 2

CCCS(=O)(=O)c1nc(NC2CC2)cc(-c2ccc3c(ccn3C3CC(C)(C)NC(C)(C)C3)c2)n1
Population Apoptotic (%) [1]: 41% | Population Fragmented Nuclei (%) [1]: 27% | Population Healthy Nuclei (%) [1]: 42% | Population Hoechst High Intensity Objects (%) [1]: 11% | Population Membrane Permeable-Phenotype (%) [1]: 22% | Population Mitochondria Different-Phenotype (%) [1]: 0% | Population Mitotic Cells (%) [1]: 58% | Population Normal (%) [1]: 88% | Population Pyknosed Nuclei (%) [1]: 30% | Population Tubulin-Different-Phenotype (%) [1]: 35% | Total Cell Count [1]: 107 | Population Apoptotic (%) [2]: 38% | Population Fragmented Nuclei (%) [2]: 14% | Population Healthy Nuclei (%) [2]: 71% | Population Hoechst High Intensity Objects (%) [2]: 5% | Population Membrane Permeable-Phenotype (%) [2]: 5% | Population Mitochondria Different-Phenotype (%) [2]: 41% | Population Mitotic Cells (%) [2]: 61% | Population Normal (%) [2]: 94% | Population Pyknosed Nuclei (%) [2]: 13% | Population Tubulin-Different-Phenotype (%) [2]: 29% | Total Cell Count [2]: 1044 | Population Apoptotic (%) [3]: 71% | Population Fragmented Nuclei (%) [3]: 42% | Population Healthy Nuclei (%) [3]: 4% | Population Hoechst High Intensity Objects (%) [3]: 10% | Population Membrane Permeable-Phenotype (%) [3]: 60% | Population Mitochondria Different-Phenotype (%) [3]: 0% | Population Mitotic Cells (%) [3]: 28% | Population Normal (%) [3]: 89% | Population Pyknosed Nuclei (%) [3]: 53% | Population Tubulin-Different-Phenotype (%) [3]: 40% | Total Cell Count [3]: 124 | Population Apoptotic (%) [4]: 92% | Population Fragmented Nuclei (%) [4]: 75% | Population Hoechst High Intensity Objects (%) [4]: 7% | Population Membrane Permeable-Phenotype (%) [4]: 100% | Population Mitochondria Different-Phenotype (%) [4]: 38% | Population Mitotic Cells (%) [4]: 7% | Population Normal (%) [4]: 92% | Population Pyknosed Nuclei (%) [4]: 19% | Population Tubulin-Different-Phenotype (%) [4]: 84% | Total Cell Count [4]: 101 | Population Apoptotic (%) [5]: 42% | Population Fragmented Nuclei (%) [5]: 33% | Population Healthy Nuclei (%) [5]: 39% | Population Hoechst High Intensity Objects (%) [5]: 15% | Population Membrane Permeable-Phenotype (%) [5]: 23% | Population Mitochondria Different-Phenotype (%) [5]: 13% | Population Mitotic Cells (%) [5]: 57% | Population Normal (%) [5]: 84% | Population Pyknosed Nuclei (%) [5]: 27% | Population Tubulin-Different-Phenotype (%) [5]: 39% | Total Cell Count [5]: 114 | Population Apoptotic (%) [6]: 22% | Population Fragmented Nuclei (%) [6]: 15% | Population Healthy Nuclei (%) [6]: 66% | Population Hoechst High Intensity Objects (%) [6]: 5% | Population Membrane Permeable-Phenotype (%) [6]: 10% | Population Mitochondria Different-Phenotype (%) [6]: 21% | Population Mitotic Cells (%) [6]: 77% | Population Normal (%) [6]: 94% | Population Pyknosed Nuclei (%) [6]: 18% | Population Tubulin-Different-Phenotype (%) [6]: 29% | Total Cell Count [6]: 1113 | Population Apoptotic (%) [7]: 76% | Population Fragmented Nuclei (%) [7]: 38% | Population Healthy Nuclei (%) [7]: 11% | Population Hoechst High Intensity Objects (%) [7]: 19% | Population Membrane Permeable-Phenotype (%) [7]: 63% | Population Mitochondria Different-Phenotype (%) [7]: 0% | Population Mitotic Cells (%) [7]: 24% | Population Normal (%) [7]: 80% | Population Pyknosed Nuclei (%) [7]: 50% | Population Tubulin-Different-Phenotype (%) [7]: 54% | Total Cell Count [7]: 123 | Population Apoptotic (%) [8]: 90% | Population Fragmented Nuclei (%) [8]: 73% | Population Healthy Nuclei (%) [8]: 10% | Population Hoechst High Intensity Objects (%) [8]: 7% | Population Membrane Permeable-Phenotype (%) [8]: 96% | Population Mitochondria Different-Phenotype (%) [8]: 75% | Population Mitotic Cells (%) [8]: 10% | Population Normal (%) [8]: 92% | Population Pyknosed Nuclei (%) [8]: 15% | Population Tubulin-Different-Phenotype (%) [8]: 96% | Total Cell Count [8]: 104 | Population Apoptotic (%) [9]: 58% | Population Fragmented Nuclei (%) [9]: 34% | Population Healthy Nuclei (%) [9]: 36% | Population Hoechst High Intensity Objects (%) [9]: 20% | Population Membrane Permeable-Phenotype (%) [9]: 16% | Population Mitochondria Different-Phenotype (%) [9]: 10% | Population Mitotic Cells (%) [9]: 41% | Population Normal (%) [9]: 79% | Population Pyknosed Nuclei (%) [9]: 28% | Population Tubulin-Different-Phenotype (%) [9]: 60% | Total Cell Count [9]: 105 | Population Apoptotic (%) [10]: 75% | Population Fragmented Nuclei (%) [10]: 46% | Population Healthy Nuclei (%) [10]: 49% | Population Hoechst High Intensity Objects (%) [10]: 8% | Population Membrane Permeable-Phenotype (%) [10]: 26% | Population Mitochondria Different-Phenotype (%) [10]: 12% | Population Mitotic Cells (%) [10]: 25% | Population Normal (%) [10]: 91% | Population Pyknosed Nuclei (%) [10]: 3% | Population Tubulin-Different-Phenotype (%) [10]: 46% | Total Cell Count [10]: 110 | Population Apoptotic (%) [11]: 76% | Population Fragmented Nuclei (%) [11]: 59% | Population Healthy Nuclei (%) [11]: 25% | Population Hoechst High Intensity Objects (%) [11]: 39% | Population Membrane Permeable-Phenotype (%) [11]: 76% | Population Mitochondria Different-Phenotype (%) [11]: 4% | Population Mitotic Cells (%) [11]: 23% | Population Normal (%) [11]: 60% | Population Pyknosed Nuclei (%) [11]: 15% | Population Tubulin-Different-Phenotype (%) [11]: 61% | Total Cell Count [11]: 137 | Population Apoptotic (%) [12]: 75% | Population Fragmented Nuclei (%) [12]: 78% | Population Healthy Nuclei (%) [12]: 15% | Population Hoechst High Intensity Objects (%) [12]: 37% | Population Membrane Permeable-Phenotype (%) [12]: 33% | Population Mitochondria Different-Phenotype (%) [12]: 9% | Population Mitotic Cells (%) [12]: 25% | Population Normal (%) [12]: 62% | Population Pyknosed Nuclei (%) [12]: 5% | Population Tubulin-Different-Phenotype (%) [12]: 42% | Total Cell Count [12]: 215
